Experiment [1] is filed under the species Gallus gallus. The experiment in a line: Relative percent binding to cellular retinoic acid binding protein (CRABP) in chick embryo skin. Summed up: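 Competition of unlabeled retinoid with [3H]retinoic acid for binding to CRABP from chick embryo skin. Inhibition caused by a 100-fold molar excess of unlabeled retinoic acid defined as 100%.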
The subject of experiment [2] is F9. The experiment is described as follows: Ability to induce differentiation of mouse F9 embryonal carcinoma cells. Format: functional. The following applies: read-out: ED50 (the source's name). In outline:
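Mouse F9 embryonal carcinoma cells grown at 1 × 10^5 cells/mL for 4 days with or without retinoid at 10^-7 to 10^-11 M. Harvest fluid mixed with 0.13 μM plasminogen, 0.3 mM H-D-Val-Leu-Lys-p-NA, 0.1% Tween 80 and fibrinogen fragments in Tris·HCl pH 7.5. Incubated 4 h at 25 °C, p-nitroaniline read at 405 nm. Triplicate mean absorbances plotted semilog against molarity; ED50 taken at midpoint between maximal and minimal absorbance.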

`CCNC(=O)/C(C(=O)OCC)=C(C)/C=C/C=C(C)/C=C/C1=C(C)CCCC1(C)C` yielded an RA in experiment [1] of 0%. Besides, the EC50 in experiment [2] came to 6 nM.

In experiment [1], `CCNC(=O)\C(C(=O)O)=C(C)/C=C/C=C(C)/C=C/C1=C(C)CCCC1(C)C` gave an RA of 55%. Moreover, the EC50 in experiment [2] came out at 0.6 nM.

Turning to `CC1=C(/C=C/C(C)=C/C=C/C(C)=C/C(=O)O)C(C)(C)CCC1` [TRETINOIN], the RA in experiment [1] came out at 100%. Besides, in experiment [2], the EC50 was 0.1 nM.

Take `CC1=C(/C=C/C(C)=C/C=C/C(C)=C\C(=O)O)C(C)(C)CCC1` [ISOTRETINOIN]: the RA in experiment [1] was found to be 100%. Further, the EC50 in experiment [2] is 0.3 nM.

For `CCNC(=O)\C(C(=O)OCC)=C(C)/C=C/C=C(C)/C=C/C1=C(C)CCCC1(C)C`, the RA in experiment [1] was determined as 0%. For the same compound, in experiment [2], the EC50 was found to be 6 nM.

Consider `CCNC(=O)/C(C(=O)O)=C(C)/C=C/C=C(C)/C=C/C1=C(C)CCCC1(C)C`, for which, in experiment [1], the RA was 55%. Besides, in experiment [2], the EC50 came to 0.5 nM.

Compound `CCOC(=O)C(C(=O)OCC)=C(C)/C=C/C=C(C)/C=C/C1=C(C)CCCC1(C)C` yielded an RA in experiment [1] of 0%. In addition, the EC50 in experiment [2] was 4.5 nM.

As to `CCOC(=O)/C(C(=O)O)=C(C)/C=C/C=C(C)/C=C/C1=C(C)CCCC1(C)C`, the RA in experiment [1] was determined as 90%. For the same compound, the EC50 in experiment [2] was 1 nM.

For `CC(/C=C/C=C(C)/C=C/C1=C(C)CCCC1(C)C)=C(C(=O)O)C(=O)O`, the RA in experiment [1] was found to be 65%. Also, the EC50 in experiment [2] is 0.5 nM.

Values taken from ChEMBL document CHEMBL1124126, “Terminal bifunctional retinoids. Synthesis and evaluations related to cancer chemopreventive activity” (1988).
